Data as given in ChEMBL document CHEMBL1773020, “Discovery of fused bicyclic agonists of the orphan G-protein coupled receptor GPR119 with in vivo activity in rodent models of glucose control” (Bioorg Med Chem Lett, 2011).
Calls of active or inactive are those of the source. No cut-off for these calls is given here.

Legend:
[1] = Oral bioavailability in cynomolgus monkey; assay type: ADME, organism-based, Macaca fascicularis; details: in vivo
[2] = Oral bioavailability in dog; assay type: ADME, organism-based, Canis lupus familiaris; details: in vivo
[3] = Elimination half life in iv dosed cynomolgus monkey; assay type: ADME, organism-based, Macaca fascicularis; details: in vivo, read-out: beta t1/2 (converted)
[4] = system: Rattus norvegicus; experiment: Antidiabetic activity in ZDF rat assessed as glycated hemoglobin level at 30 mg/kg, po measured on day 31
[5] = system: Rattus norvegicus; experiment: Antidiabetic activity in ZDF rat assessed as blood glucose level at 30 mg/kg, po measured on day 56; assay type: functional
In short: (§1)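 Male ZDF rats, 6 weeks old, baseline weight 200–250 g, were split into 3 groups by fed body weight and blood glucose. They received vehicle (100% PEG400) or compound daily for 56 days, n = 5–7 per group. Blood glucose and HbA1c were determined on days 1, 31 and 56, and body weight gain was recorded. Results are mean ± standard error.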

[6] = system: Rattus norvegicus; experiment: Antidiabetic activity in ZDF rat assessed as glycated hemoglobin level at 30 mg/kg, po measured on day 1; assay type: functional; in short: as §1
[7] = system: Rattus norvegicus; experiment: Antidiabetic activity in ZDF rat assessed as body weight gain at 10 mg/kg, po measured on day 56; assay type: functional; in short: as §1
[8] = target: Cytochrome P450 2C9 (Homo sapiens, UniProt P11712); experiment: Inhibition of CYP2C9; assay type: ADME
In short: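 Inhibition constant (Ki) determined in human hepatic microsomes.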

[9] = Plasma protein binding in human; assay type: ADME, cell-free; details: read-out: PPB
[10] = system: Rattus norvegicus; experiment: Antidiabetic activity in po dosed Sprague-Dawley rat assessed as oral glucose tolerance; assay type: functional; details: read-out: MED
In short: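 SD rats were fasted 3–16 h, and compound was given po at −30 min after a tail-nick glucose reading. At time 0, glucose 3 g/kg po (6 ml/kg) was given. Glucometer readings were taken at 0, 30, 60 and 120 min. Each rat was used twice, one week apart.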

[11] = Tmax in po dosed cynomolgus monkey; assay type: ADME, organism-based, Macaca fascicularis; details: in vivo
[12] = system: Caco-2; experiment: Apparent permeability across human Caco2 cells; assay type: ADME, cell-based
[13] = Plasma protein binding in female rat; assay type: ADME, cell-free; details: read-out: PPB (converted)
[14] = system: Cynomolgus monkey; experiment: Volume of distribution at steady state in po dosed cynomolgus monkey; assay type: ADME, organism-based, Macaca fascicularis; details: in vivo
[15] = Aqueous solubility of the compound; assay type: physicochemical; details: buffer
[16] = Oral bioavailability in mouse; assay type: ADME, organism-based; details: in vivo
[17] = system: Rattus norvegicus; experiment: Antidiabetic activity in hyperglycemic Sprague-Dawley rat model assessed as glucose dependent insulin release at 0.08 mg/kg/min, iv; assay type: functional, organism-based
In short: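 Hyperglycemic clamp in male SD rats fasted overnight. After 1 h of baseline glucose and insulin sampling, vehicle or compound was infused into the jugular vein for 2 h. Glucose was clamped at 100 mg/dl for hours 1–2, then raised to 300 mg/dl for hour 3 by a 30% glucose bolus and variable infusion. Plasma insulin was followed.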

[18] = Plasma protein binding in male rat; assay type: ADME, cell-free; details: read-out: PPB (converted)
[19] = Tmax in po dosed mouse; assay type: ADME, organism-based; details: in vivo
[20] = Plasma protein binding in female cynomolgus monkey; assay type: ADME, cell-free, Macaca fascicularis; details: read-out: PPB
[21] = system: Rattus norvegicus; experiment: Antidiabetic activity in ZDF rat assessed as blood glucose level at 10 mg/kg, po measured on day 56; assay type: functional; in short: as §1
[22] = system: Mus musculus; experiment: Antidiabetic activity in po dosed C57/BL6 mouse assessed as oral glucose tolerance; assay type: functional; details: read-out: MED
In short: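 C57/BL6 mice were handled twice and fasted 3–16 h. Compound was given 0–30 min before the first sample. At time 0 a glucose bolus ([…] as printed, po) was given. Tail-nick glucose was read by glucometer at 0, 20, 40, 60 and 120 min.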

[23] = Elimination half life in iv dosed mouse; assay type: ADME, organism-based; details: in vivo, read-out: beta t1/2 (converted)
[24] = system: Rattus norvegicus; experiment: Volume of distribution at steady state in po dosed Sprague-Dawley rat; assay type: ADME, organism-based; details: in vivo
[25] = Oral bioavailability in Sprague-Dawley rat; assay type: ADME, organism-based; details: in vivo
[26] = system: Rattus norvegicus; experiment: Antidiabetic activity in ZDF rat assessed as glycated hemoglobin level at 10 mg/kg, po measured on day 1; assay type: functional; in short: as §1
[27] = system: Salmonella typhimurium; experiment: Mutagenic activity in Salmonella Typhimurium; assay type: toxicity, organism-based; details: salmonella enterica subsp. enterica serovar typhimurium
[28] = system: Rattus norvegicus; experiment: Antidiabetic activity in ZDF rat assessed as glycated hemoglobin level at 30 mg/kg, po measured on day 56; assay type: functional; in short: as §1
[29] = Plasma protein binding in male cynomolgus monkey; assay type: ADME, cell-free, Macaca fascicularis; details: read-out: PPB
[30] = target: T1, Glucose-dependent insulinotropic receptor (Rattus norvegicus, UniProt Q7TQN8); experiment: Agonist activity at rat GPR119 by melanophore assay; assay type: functional
T1 sequence (Q7TQN8 whole entry): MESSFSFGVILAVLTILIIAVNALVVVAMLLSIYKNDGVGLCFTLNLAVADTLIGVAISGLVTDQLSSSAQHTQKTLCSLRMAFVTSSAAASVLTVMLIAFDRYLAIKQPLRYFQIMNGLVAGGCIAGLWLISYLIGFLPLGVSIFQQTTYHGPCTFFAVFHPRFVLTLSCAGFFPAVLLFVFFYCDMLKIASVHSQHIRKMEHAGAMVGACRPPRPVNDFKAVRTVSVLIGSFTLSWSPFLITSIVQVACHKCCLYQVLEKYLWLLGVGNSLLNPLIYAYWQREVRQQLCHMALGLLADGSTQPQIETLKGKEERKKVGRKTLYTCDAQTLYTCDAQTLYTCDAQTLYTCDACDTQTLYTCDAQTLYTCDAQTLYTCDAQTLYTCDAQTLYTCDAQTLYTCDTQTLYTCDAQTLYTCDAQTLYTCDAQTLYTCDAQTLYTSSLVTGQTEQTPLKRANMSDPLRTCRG
In short: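 Agonist EC50 measured in melanophores transfected with the human or rat GPR119 receptor sequence. Values are means of multiple determinations (n).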

[31] = system: Rattus norvegicus; experiment: Antidiabetic activity in ZDF rat assessed as glycated hemoglobin level at 10 mg/kg, po measured on day 56; assay type: functional; in short: as §1
[32] = Elimination half life in iv dosed dog; assay type: ADME, organism-based, Canis lupus familiaris; details: in vivo, read-out: beta t1/2 (converted)
[33] = Elimination half life in iv dosed Sprague-Dawley rat; assay type: ADME, organism-based; details: in vivo, read-out: beta t1/2 (converted)
[34] = Mutagenic activity in mouse micronuclei; assay type: toxicity
[35] = Tmax in po dosed Sprague-Dawley rat; assay type: ADME, organism-based; details: in vivo
[36] = target: Voltage-gated inwardly rectifying potassium channel KCNH2 (Homo sapiens, UniProt Q12809); experiment: Inhibition of human ERG by patch clamp assay
[37] = system: Rattus norvegicus; experiment: Antidiabetic activity in ZDF rat assessed as glycated hemoglobin level at 10 mg/kg, po measured on day 31
[38] = system: Rattus norvegicus; experiment: Antidiabetic activity in ZDF rat assessed as body weight gain at 30 mg/kg, po measured on day 56; assay type: functional; in short: as §1
[39] = Mutagenic activity in mouse lymphoma; assay type: toxicity
[40] = Tmax in po dosed dog; assay type: ADME, organism-based, Canis lupus familiaris; details: in vivo

Voltage-gated inwardly rectifying potassium channel KCNH2, sequence (Q12809 whole entry): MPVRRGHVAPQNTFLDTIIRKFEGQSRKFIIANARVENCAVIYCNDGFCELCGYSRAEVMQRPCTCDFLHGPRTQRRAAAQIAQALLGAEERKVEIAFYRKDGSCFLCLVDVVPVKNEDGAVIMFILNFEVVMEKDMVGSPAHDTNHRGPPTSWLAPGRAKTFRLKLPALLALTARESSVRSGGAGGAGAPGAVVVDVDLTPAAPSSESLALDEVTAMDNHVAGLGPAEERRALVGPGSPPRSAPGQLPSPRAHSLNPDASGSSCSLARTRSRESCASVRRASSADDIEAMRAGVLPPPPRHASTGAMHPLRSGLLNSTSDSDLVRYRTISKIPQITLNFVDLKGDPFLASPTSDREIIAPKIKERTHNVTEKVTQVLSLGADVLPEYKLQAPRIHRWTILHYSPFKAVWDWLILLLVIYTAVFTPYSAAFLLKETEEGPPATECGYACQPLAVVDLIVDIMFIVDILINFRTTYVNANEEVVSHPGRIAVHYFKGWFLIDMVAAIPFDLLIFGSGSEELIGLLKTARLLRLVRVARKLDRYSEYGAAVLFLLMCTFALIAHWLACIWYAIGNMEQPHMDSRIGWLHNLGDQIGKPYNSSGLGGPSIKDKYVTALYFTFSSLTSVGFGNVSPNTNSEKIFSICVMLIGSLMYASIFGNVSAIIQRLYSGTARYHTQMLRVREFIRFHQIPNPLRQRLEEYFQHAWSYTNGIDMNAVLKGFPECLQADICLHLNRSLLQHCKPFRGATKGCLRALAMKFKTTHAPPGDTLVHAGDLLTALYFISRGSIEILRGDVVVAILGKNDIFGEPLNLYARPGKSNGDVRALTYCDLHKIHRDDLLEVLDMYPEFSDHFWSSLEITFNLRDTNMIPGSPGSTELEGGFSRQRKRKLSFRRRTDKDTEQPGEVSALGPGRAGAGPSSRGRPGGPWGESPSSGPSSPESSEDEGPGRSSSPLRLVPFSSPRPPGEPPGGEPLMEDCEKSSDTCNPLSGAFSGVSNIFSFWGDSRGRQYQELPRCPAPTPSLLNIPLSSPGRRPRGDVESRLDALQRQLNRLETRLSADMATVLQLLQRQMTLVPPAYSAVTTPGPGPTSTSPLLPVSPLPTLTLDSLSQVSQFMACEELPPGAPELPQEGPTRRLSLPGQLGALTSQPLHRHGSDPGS
Cytochrome P450 2C9, sequence (P11712 whole entry): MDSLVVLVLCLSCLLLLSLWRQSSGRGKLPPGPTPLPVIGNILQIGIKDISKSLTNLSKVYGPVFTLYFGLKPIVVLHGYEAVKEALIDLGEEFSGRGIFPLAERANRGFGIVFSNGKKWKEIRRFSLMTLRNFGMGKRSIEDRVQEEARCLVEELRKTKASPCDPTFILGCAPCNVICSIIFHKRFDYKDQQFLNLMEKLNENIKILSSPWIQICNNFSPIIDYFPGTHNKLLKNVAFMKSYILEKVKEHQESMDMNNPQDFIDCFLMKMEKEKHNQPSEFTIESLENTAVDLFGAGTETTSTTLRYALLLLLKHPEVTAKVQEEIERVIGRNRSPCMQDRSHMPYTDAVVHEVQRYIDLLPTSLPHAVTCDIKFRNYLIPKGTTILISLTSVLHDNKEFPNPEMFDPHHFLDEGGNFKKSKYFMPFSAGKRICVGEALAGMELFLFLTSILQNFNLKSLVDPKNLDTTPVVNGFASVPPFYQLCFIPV

- bioavailability [1]: 44%
- bioavailability [2]: 22%
- half-life [3]: 48 min
- Ki [8]: 100 nM
- fraction unbound [9]: ≤ 0.01
- Tmax [11]: ≤ 2 h
- permeability [12]: permeable
- fraction unbound [13]: 0.034
- Vdss [14]: 0.1 L/kg
- solubility [15]: soluble
- bioavailability [16]: 44%
- fraction unbound [18]: 0.07
- Tmax [19]: ≤ 2 h
- fraction unbound [20]: ≤ 0.01
- half-life [23]: 48 min
- Vdss [24]: 2.6 L/kg
- bioavailability [25]: 44%
- fraction unbound [29]: ≤ 0.01
- EC50 [30]: 33 nM
- half-life [32]: 48 min
- half-life [33]: 48 min
- Tmax [35]: ≤ 2 h
- Tmax [40]: 6 h
SMILES: CC(C)OC(=O)N1CCC(Oc2ncnc3c2cnn3-c2ccc(S(C)(=O)=O)cc2F)CC1
- Activity [4]: 5.2%
- Activity [5]: 105.2 mg/dL
- Activity [6]: 3.4%
- Activity [7]: 224.9 g
- minimal effective dose [10]: 10 mg/kg
- Activity [17]: Active
- Activity [21]: 359.3 mg/dL
- minimal effective dose [22]: 3 mg/kg
- Activity [26]: 3.5%
- Activity [27]: Non-toxic
- Activity [28]: 4.7%
- Activity [31]: 8.2%
- Activity [34]: Non-toxic
- IC50 [36]: 3 µM
- Activity [37]: 7.3%
- Activity [38]: 204.2 g
- Activity [39]: Non-toxic
